≈ marks a conversion by molar mass, not a printed value.
How the values were obtained:
Candida albicans [1] = assay: Antifungal activity against Candida albicans ATCC 90028 assessed as reduction in cell viability after 48 hrs in absence of ergosterol by XTT assay; format: functional; details: ATCC 90028, 48 h
Candida albicans [2] = assay: Antifungal activity against Candida albicans ATCC 90028 assessed as reduction in cell viability at 1022.5 to 0.06 uM after 48 hrs in presence of ergosterol by XTT assay; format: functional; details: ATCC 90028, 48 h
Candida albicans [3] = assay: Antifungal activity against Candida albicans ATCC 90028 assessed as reduction in cell viability at 0.3 uM after 48 hrs in absence of ergosterol by XTT assay; format: functional
Candida albicans [4] = assay: Antifungal activity against Candida albicans ATCC 90028 assessed as reduction in cell viability at 0.1 uM after 48 hrs in presence of ergosterol by XTT assay; format: functional
Candida albicans [5] = assay: Growth inhibition of Candida albicans ATCC 90028 at 0.625 ug/ml incubated for 18 hrs at 35 degC by broth microdilution method relative to control; format: functional; details: ATCC 90028, 18 h, read-out: GI
Candida albicans [6] = assay: Growth inhibition of Candida albicans ATCC 90028 at 0.625 ug/ml incubated for 48 hrs at 35 degC by broth microdilution method relative to control; format: functional; details: ATCC 90028, 48 h, read-out: GI
Candida albicans [7] = assay: Fungicidal activity against Candida albicans ATCC 90028 assessed as drug level causing 3 fold reduction in bacterial count after 48 hrs at 35 degC; format: functional; details: ATCC 90028, 48 h
Candida albicans [8] = assay: Growth inhibition of Candida albicans ATCC 90028 at 1 ug/ml incubated for 4 hrs at 35 degC by broth microdilution method relative to control; format: functional; details: ATCC 90028, 4 h, read-out: GI
Candida albicans [9] = assay: Growth inhibition of Candida albicans ATCC 90028 at 0.125 ug/ml incubated for 4 hrs at 35 degC by broth microdilution method relative to control; format: functional; details: ATCC 90028, 4 h, read-out: GI
Candida albicans [10] = assay: Growth inhibition of Candida albicans ATCC 90028 at 0.0625 ug/ml incubated for 18 hrs at 35 degC by broth microdilution method relative to control; format: functional; details: ATCC 90028, 18 h, read-out: GI
Candida albicans [11] = assay: Growth inhibition of Candida albicans ATCC 90028 at 1 ug/ml incubated for 18 hrs at 35 degC by broth microdilution method relative to control; format: functional; details: ATCC 90028, 18 h, read-out: GI
CCRF-CEM [12] = assay: Antiproliferative activity against human CCRF-CEM cells assessed as cell viability at 100 uM after 72 hrs by MTT assay; format: functional; details: read-out: Activity
Procedure, shortened: (§1)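 MTT viability assay in CCRF-CEM and MCF-7 cells after 72 h exposure at 25, 50, 100 and 200 µM. Results are relative to control cells without inhibitor in 0.5% DMSO. Done in triplicate; values are means ± SD of three independent experiments.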

MCF7 [13] = assay: Antiproliferative activity against human MCF7 cells assessed as cell viability at 200 uM after 72 hrs by MTT assay; format: functional; details: MCF7, 72 h, read-out: Activity; procedure, shortened: as §1
Candida albicans [14] = assay: Growth inhibition of Candida albicans ATCC 90028 at 16 ug/ml incubated for 48 hrs at 35 degC by broth microdilution method relative to control; format: functional; details: ATCC 90028, 48 h, read-out: GI
Candida albicans [15] = assay: Growth inhibition of Candida albicans ATCC 90028 at 0.125 ug/ml incubated for 18 hrs at 35 degC by broth microdilution method relative to control; format: functional; details: ATCC 90028, 18 h, read-out: GI
Candida albicans [16] = assay: Growth inhibition of Candida albicans ATCC 90028 at 8 ug/ml incubated for 18 hrs at 35 degC by broth microdilution method relative to control; format: functional; details: ATCC 90028, 18 h, read-out: GI
MCF7 [17] = assay: Antiproliferative activity against human MCF7 cells assessed as cell viability at 25 uM after 72 hrs by MTT assay; format: functional; details: MCF7, 72 h, read-out: Activity; procedure, shortened: as §1
MCF7 [18] = assay: Antiproliferative activity against human MCF7 cells assessed as cell viability at 100 uM after 72 hrs by MTT assay; format: functional; details: MCF7, 72 h, read-out: Activity; procedure, shortened: as §1
Candida albicans [19] = assay: Growth inhibition of Candida albicans ATCC 90028 at 0.5 ug/ml incubated for 4 hrs at 35 degC by broth microdilution method relative to control; format: functional; details: ATCC 90028, 4 h, read-out: GI
CCRF-CEM [20] = assay: Antiproliferative activity against human CCRF-CEM cells assessed as cell viability at 200 uM after 72 hrs by MTT assay; format: functional; details: read-out: Activity; procedure, shortened: as §1
Vero [21] = assay: Cytotoxicity in African green monkey Vero cells up to 64 ug/ml incubated for 3 to 18 hrs by XTT assay; format: cell-based; details: chlorocebus sabaeus
CCRF-CEM [22] = assay: Antiproliferative activity against human CCRF-CEM cells assessed as cell viability at 25 uM after 72 hrs by MTT assay; format: functional; details: read-out: Activity; procedure, shortened: as §1
Candida albicans [23] = assay: Growth inhibition of Candida albicans ATCC 90028 at 16 ug/ml incubated for 18 hrs at 35 degC by broth microdilution method relative to control; format: functional; details: ATCC 90028, 18 h, read-out: GI
Candida albicans [24] = assay: Growth inhibition of Candida albicans ATCC 90028 at 8 ug/ml incubated for 48 hrs at 35 degC by broth microdilution method relative to control; format: functional; details: ATCC 90028, 48 h, read-out: GI
Candida albicans [25] = assay: Growth inhibition of Candida albicans ATCC 90028 at 0.25 ug/ml incubated for 4 hrs at 35 degC by broth microdilution method relative to control; format: functional; details: ATCC 90028, 4 h, read-out: GI
Vero [26] = assay: Cytotoxicity in African green monkey Vero cells incubated for 18 hrs by XTT assay; format: cell-based; details: Chlorocebus sabaeus
Candida albicans [27] = assay: Growth inhibition of Candida albicans ATCC 90028 at 0.0625 ug/ml incubated for 4 hrs at 35 degC by broth microdilution method relative to control; format: functional; details: ATCC 90028, 4 h, read-out: GI
CCRF-CEM [28] = assay: Antiproliferative activity against human CCRF-CEM cells after 72 hrs by MTT assay; format: functional, cell-based
Procedure, shortened: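 EC50 was derived from a repeat 72 h MTT assay in CCRF-CEM or MCF-7 cells. It is the concentration killing 50% of tumour cells compared with control cells incubated without inhibitor in 0.5% DMSO.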

Candida albicans [29] = assay: Growth inhibition of Candida albicans ATCC 90028 at 2 ug/ml incubated for 18 hrs at 35 degC by broth microdilution method relative to control; format: functional; details: ATCC 90028, 18 h, read-out: GI
Candida albicans [30] = assay: Fungicidal activity against Candida albicans ATCC 90028 assessed as log reduction in cell viability at 16 ug/ml after 48 hrs at 35 degC; format: functional
Procedure, shortened: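 MFC assay on C. albicans ATCC 90028 following M27-A3, at the molar equivalent of 16 µg/mL. CFU of treated cells were compared with CFU of the untreated inoculum. Activity is given as lg R = lg CFU/mL control − lg CFU/mL treated, and lg R ≥3 was defined as fungicidal. Values are means of two independent experiments.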

CCRF-CEM [31] = assay: Antiproliferative activity against human CCRF-CEM cells assessed as cell viability at 50 uM after 72 hrs by MTT assay; format: functional; details: read-out: Activity; procedure, shortened: as §1
Candida albicans [32] = assay: Growth inhibition of Candida albicans ATCC 90028 at 0.5 ug/ml incubated for 18 hrs at 35 degC by broth microdilution method relative to control; format: functional; details: ATCC 90028, 18 h, read-out: GI
Candida albicans [33] = assay: Growth inhibition of Candida albicans ATCC 90028 at 2 ug/ml incubated for 4 hrs at 35 degC by broth microdilution method relative to control; format: functional; details: ATCC 90028, 4 h, read-out: GI
Candida albicans [34] = assay: Growth inhibition of Candida albicans ATCC 90028 at 4 ug/ml incubated for 18 hrs at 35 degC by broth microdilution method relative to control; format: functional; details: ATCC 90028, 18 h, read-out: GI
MCF7 [35] = assay: Antiproliferative activity against human MCF7 cells assessed as cell viability at 50 uM after 72 hrs by MTT assay; format: functional; details: MCF7, 72 h, read-out: Activity; procedure, shortened: as §1
Candida albicans [36] = assay: Growth inhibition of Candida albicans ATCC 90028 at 8 ug/ml incubated for 4 hrs at 35 degC by broth microdilution method relative to control; format: functional; details: ATCC 90028, 4 h, read-out: GI
Candida albicans [37] = assay: Growth inhibition of Candida albicans ATCC 90028 at 0.25 ug/ml incubated for 18 hrs at 35 degC by broth microdilution method relative to control; format: functional; details: ATCC 90028, 18 h, read-out: GI

C[C@@H]1[C@H](O)[C@@H](C)/C=C/C=C/C=C/C=C/C=C/C=C/C=C/[C@H](O[C@@H]2O[C@H](C)[C@@H](O)[C@H](N)[C@@H]2O)C[C@@H]2O[C@](O)(C[C@@H](O)C[C@@H](O)[C@H](O)CC[C@@H](O)C[C@@H](O)CC(=O)O[C@H]1C)C[C@H](O)[C@H]2C(=O)O [AMPHOTERICIN B]
MIC (Candida albicans [1]): 0.3 µM (≈ 0.277 µg/mL)
MIC (Candida albicans [2]): 0.1 µM
Activity (Candida albicans [3]): 95.5%
Activity (Candida albicans [4]): 78.5%
inhibition of growth at 0.625 µg/mL (Candida albicans [5]): 100%
inhibition of growth at 0.625 µg/mL (Candida albicans [6]): 100%

CC(Cn1cnc2c1c(=O)n(C)c(=O)n2C)OCc1cn(CCCn2cnc3c(Br)c(Br)c(Br)c(Br)c32)nn1 (configuration not stated)
MFC (Candida albicans [7]): 36 µM (≈ 28.6 µg/mL)
inhibition of growth at 1 µg/mL (Candida albicans [8]): 99.2%
inhibition of growth at 0.125 µg/mL (Candida albicans [9]): 99.6%
inhibition of growth at 0.0625 µg/mL (Candida albicans [10]): 99.7%
inhibition of growth at 1 µg/mL (Candida albicans [11]): 100%
viability at 100 µM (CCRF-CEM [12]): 0%
viability at 200 µM (MCF7 [13]): 4.1%
inhibition of growth at 16 µg/mL (Candida albicans [14]): 100%
inhibition of growth at 0.125 µg/mL (Candida albicans [15]): 100%
inhibition of growth at 8 µg/mL (Candida albicans [16]): 99.9%
viability at 25 µM (MCF7 [17]): 74.5%
viability at 100 µM (MCF7 [18]): 2%
inhibition of growth at 0.5 µg/mL (Candida albicans [19]): 99%
viability at 200 µM (CCRF-CEM [20]): 0%
Activity (Vero [21]): Non-Toxic
viability at 25 µM (CCRF-CEM [22]): 0%
inhibition of growth at 16 µg/mL (Candida albicans [23]): 99.9%
inhibition of growth at 8 µg/mL (Candida albicans [24]): 99.2%
inhibition of growth at 0.25 µg/mL (Candida albicans [25]): 99.6%
IC50 (Vero [26]): ≥ 280 µM
inhibition of growth at 0.0625 µg/mL (Candida albicans [27]): 99.3%
EC50 (CCRF-CEM [28]): 6.3 µM
inhibition of growth at 2 µg/mL (Candida albicans [29]): 100%
log(activity) (Candida albicans [30]): 8
viability at 50 µM (CCRF-CEM [31]): 0%
inhibition of growth at 0.5 µg/mL (Candida albicans [32]): 99.6%
inhibition of growth at 2 µg/mL (Candida albicans [33]): 99.2%
inhibition of growth at 4 µg/mL (Candida albicans [34]): 99.9%
viability at 50 µM (MCF7 [35]): 29.7%
inhibition of growth at 8 µg/mL (Candida albicans [36]): 99%
inhibition of growth at 0.25 µg/mL (Candida albicans [37]): 100%

Reference: ChEMBL document CHEMBL4229342, “Synthesis of novel proxyphylline derivatives with dual Anti-Candida albicans and anticancer activity” (Eur J Med Chem, 2018)
